Results from ChEMBL document CHEMBL1949572, “Assessment of antiplatelet activity of 2-aminopyrimidines” (2012).

Assay: Ratio of compound to aspirin for human whole blood
Assay type: functional, Platelet

Question: For `COc1ccc(-c2cc(-c3ccc(Cl)cc3Cl)nc(N)n2)c(O)c1`, which Ratio is on record?
Answer: The Ratio was 2.

Assay: Antiplatelet activity in human whole blood assessed as inhibition of ADP-induced platelet aggregation at 10 ug/ml treated for 2 mins before ADP challenge measured after 6 mins by whole blood aggregometer
Assay type: functional
Outline: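 Whole blood diluted 1:1 with pre-warmed PBS (pH 7.4) at 37 °C. Stirred at 1000 rpm until baseline reached. Test sample or control added with 2 min incubation, then ADP (10 µM final) to start aggregation. Impedance (ohms) followed for 6 min, taken from lowest point to end of interval. Blood used within 4 h of collection; controls run between samples; three runs per assay.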

Question: For `COc1ccc(-c2cc(-c3ccccc3)nc(N)n2)c(O)c1`, which inhibition at 10 µg/mL is on record?
Answer: Its inhibition at 10 µg/mL is 42.7%.

Question: With `COc1ccc(-c2cc(-c3cc(OC)ccc3O)nc(N)n2)cc1` as the compound, how does the inhibition at 10 µg/mL read?
Answer: The inhibition at 10 µg/mL was 64.3%.

Question: With `COc1ccc(O)c(-c2cc(-c3ccccc3Cl)nc(N)n2)c1` as the compound, how does the inhibition at 10 µg/mL read?
Answer: The inhibition at 10 µg/mL was 55.1%.

Question: For `COc1ccc(O)c(-c2cc(-c3cccc(Cl)c3)nc(N)n2)c1`, which inhibition at 10 µg/mL is on record?
Answer: Its inhibition at 10 µg/mL is 66.8%.

Question: Which inhibition at 10 µg/mL does the source give for `COc1ccc(O)c(-c2cc(-c3ccc(F)cc3)nc(N)n2)c1` here?
Answer: The inhibition at 10 µg/mL was 8.79%.

Question: With `COc1ccc(O)c(-c2cc(-c3ccco3)nc(N)n2)c1` as the compound, how does the inhibition at 10 µg/mL read?
Answer: The inhibition at 10 µg/mL was 1.46%.

Question: For `COc1ccc(-c2cc(-c3ccc(Cl)cc3)nc(N)n2)c(O)c1`, which inhibition at 10 µg/mL is on record?
Answer: Its inhibition at 10 µg/mL is 8.42%.

Question: With `COc1ccc(-c2cc(-c3cccc(C)c3)nc(N)n2)c(O)c1` as the compound, how does the inhibition at 10 µg/mL read?
Answer: The inhibition at 10 µg/mL was 23.1%.

Question: Which inhibition at 10 µg/mL does the source give for `COc1ccc(-c2cc(-c3cccc(Cl)c3)nc(N)n2)c(O)c1` here?
Answer: The inhibition at 10 µg/mL was 65.8%.

Question: Which inhibition at 10 µg/mL does the source give for `COc1ccc(-c2cc(-c3ccc(Cl)cc3Cl)nc(N)n2)c(O)c1` here?
Answer: Its inhibition at 10 µg/mL is 77.5%.

Question: Which inhibition at 10 µg/mL does the source give for `COc1cccc(-c2cc(-c3ccc(OC)cc3O)nc(N)n2)c1` here?
Answer: The inhibition at 10 µg/mL was 51.2%.

Question: With `COc1ccc(-c2cc(-c3ccc(F)cc3)nc(N)n2)c(O)c1` as the compound, how does the inhibition at 10 µg/mL read?
Answer: The inhibition at 10 µg/mL was 64%.

Question: For `COc1ccc(-c2cc(-c3ccc(C)cc3)nc(N)n2)c(O)c1`, which inhibition at 10 µg/mL is on record?
Answer: Its inhibition at 10 µg/mL is 62.8%.

Question: Which inhibition at 10 µg/mL does the source give for `COc1ccc(-c2cc(-c3ccc([N+](=O)[O-])cc3)nc(N)n2)c(O)c1` here?
Answer: The inhibition at 10 µg/mL was 58.5%.

Question: For `CCOc1ccc(O)c(-c2cc(-c3ccccc3)nc(N)n2)c1`, which inhibition at 10 µg/mL is on record?
Answer: The inhibition at 10 µg/mL was 39.9%.

Question: Which inhibition at 10 µg/mL does the source give for `CC(=O)Oc1ccccc1C(=O)O` [ASPIRIN] here?
Answer: The inhibition at 10 µg/mL was 37.5%.
